Experiments:
[1] = system: Rattus norvegicus; assay: Compound was tested for intestinal ulcerogenic effect in rats, activity expressed as lesion score at a dose of 300 mg/kg; type: functional
How it was run: (§1)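 Normal fed rats were gavaged once daily for three consecutive days at 10–300 mg/kg and killed 24 h after the last dose. Intestines were examined for ulcers, recording incidence per group of 8 and a lesion score (±SE).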

[2] = system: Rattus norvegicus; assay: Antiinflammatory activity against collagen II arthritis in rats, activity% inhibition in injected paw edema; type: functional; set-up: concentration or dose not given beside the values
How it was run: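 Rats immunised with bovine articular-cartilage type II collagen (dissolved in 0.01 M AcOH for 24 h at 4 °C, dialysed against saline) mixed in equal volume with incomplete Freund's adjuvant. Paws were examined weekly for 7 weeks. An animal counted as arthritic at Δ paw volume ≥8.0 (injected paw) or ≥4.0 (noninjected paw). Bone lesions were scored on lateral-projection foot radiographs. 16 rats/group.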

[3] = system: Rattus norvegicus; assay: Compound was tested in vivo for antiinflammatory activity against chronic adjuvant arthritic rat by therapeutic inhibition 1 degree paw after peroral administration of 30 mg/kg of dose; type: functional; settings: route oral
[4] = system: Rattus norvegicus; assay: Compound was tested for gastric ulcerogenic effect in rats, activity expressed as lesion length at a dose of 300 mg/kg
[5] = system: Rattus norvegicus; assay: Compound was tested in vivo for antiinflammatory activity against chronic adjuvant arthritic rat by prophylactic inhibition 2 degree paw after peroral administration of 18 mg/kg of dose; settings: po
[6] = system: Rattus norvegicus; assay: Compound was tested in vivo for antiinflammatory activity against chronic adjuvant arthritic rat by therapeutic inhibition 1 degree paw after peroral administration of 18 mg/kg of dose; type: functional; settings: route oral
[7] = system: Rattus norvegicus; assay: Compound was tested for intestinal ulcerogenic effect in rats, activity expressed as ulcer incidence at a dose of 30 mg/kg; type: functional; how it was run: as §1
[8] = system: Rattus norvegicus; assay: Compound was tested in vivo for antiinflammatory activity against chronic adjuvant arthritic rat by therapeutic inhibition 2 degree paw after peroral administration of 10 mg/kg of dose; type: functional; settings: route oral
[9] = biological target: T1, Cyclooxygenase (Rattus norvegicus, UniProt P35355+Q63921); assay: In vitro inhibitory activity against Prostaglandin G/H synthase in rat neutrophils
T1 sequence (P35355 whole entry): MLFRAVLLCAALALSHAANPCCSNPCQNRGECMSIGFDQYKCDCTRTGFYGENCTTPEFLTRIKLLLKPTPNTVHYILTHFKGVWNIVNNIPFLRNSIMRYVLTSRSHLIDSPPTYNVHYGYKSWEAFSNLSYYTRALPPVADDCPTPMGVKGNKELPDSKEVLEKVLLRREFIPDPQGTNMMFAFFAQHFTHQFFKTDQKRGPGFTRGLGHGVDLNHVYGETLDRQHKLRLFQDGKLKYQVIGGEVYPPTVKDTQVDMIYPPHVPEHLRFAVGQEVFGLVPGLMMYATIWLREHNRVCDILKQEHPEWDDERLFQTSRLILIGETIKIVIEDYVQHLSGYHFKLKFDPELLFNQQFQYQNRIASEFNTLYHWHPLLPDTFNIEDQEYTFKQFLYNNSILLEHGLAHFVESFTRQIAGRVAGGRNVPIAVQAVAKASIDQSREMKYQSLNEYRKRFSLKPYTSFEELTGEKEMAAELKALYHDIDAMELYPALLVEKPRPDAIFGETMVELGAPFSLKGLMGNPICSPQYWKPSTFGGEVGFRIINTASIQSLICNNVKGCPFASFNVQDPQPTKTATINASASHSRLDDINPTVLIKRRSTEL
T1 sequence (Q63921 whole entry): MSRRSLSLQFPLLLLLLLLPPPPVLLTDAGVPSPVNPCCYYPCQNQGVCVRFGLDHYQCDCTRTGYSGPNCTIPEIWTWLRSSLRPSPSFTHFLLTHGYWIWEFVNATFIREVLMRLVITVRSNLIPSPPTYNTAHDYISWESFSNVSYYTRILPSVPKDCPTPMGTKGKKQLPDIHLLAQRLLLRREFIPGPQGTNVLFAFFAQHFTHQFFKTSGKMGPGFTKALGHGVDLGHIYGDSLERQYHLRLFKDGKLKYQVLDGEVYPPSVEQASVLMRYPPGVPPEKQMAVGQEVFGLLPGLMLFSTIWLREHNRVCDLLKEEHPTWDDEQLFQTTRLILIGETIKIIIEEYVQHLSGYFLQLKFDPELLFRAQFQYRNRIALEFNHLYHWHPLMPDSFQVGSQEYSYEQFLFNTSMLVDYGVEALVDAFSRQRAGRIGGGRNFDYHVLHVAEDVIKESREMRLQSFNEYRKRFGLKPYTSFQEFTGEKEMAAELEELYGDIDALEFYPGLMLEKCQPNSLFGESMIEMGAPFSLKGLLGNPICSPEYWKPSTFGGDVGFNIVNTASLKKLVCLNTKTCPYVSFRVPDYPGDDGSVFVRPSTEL

[10] = system: Rattus norvegicus; assay: Compound was tested for intestinal Ulcerogenic effect in rats, activity expressed as lesion score at a dose of 10 mg/kg; type: functional; how it was run: as §1
[11] = system: Rattus norvegicus; assay: Compound was tested for gastric Ulcerogenic effect in rats, activity expressed as lesion length at a dose of 300 mg/kg
[12] = system: Rattus norvegicus; assay: Compound was tested for intestinal Ulcerogenic effect in rats at a dose of 100 mg/kg; type: functional; how it was run: as §1
[13] = system: Rattus norvegicus; assay: Compound was tested for intestinal Ulcerogenic effect in rats, activity expressed as lesion score at a dose of 30 mg/kg; type: functional; how it was run: as §1
[14] = system: Rattus norvegicus; assay: Compound was tested in vivo for antiinflammatory activity against chronic adjuvant arthritic rat by therapeutic inhibition 2 degree paw after peroral administration of 3 mg/kg of dose; type: functional; settings: route oral
[15] = Plasma level data at a dose of 20 mg/kg, iv after 0.25 hr; type: ADME, organism-based; set-up: dose 20 mg/kg, route intravenous; settings: read-out: Plasma level
How it was run: (§2)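 Male Lewis rats get a single iv or oral dose of the sodium salt, suspended in 0.4% (w/v) methyl cellulose. Plasma drug levels are measured by HPLC at the timed points and given as mean ± SD, n = 3.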

[16] = Plasma level data at a dose of 20 mg/kg, po after 0.25 hr; type: ADME, organism-based; set-up: dose 20 mg/kg, route oral; settings: read-out: Plasma level; how it was run: as §2
[17] = system: Rattus norvegicus; assay: Compound was tested for intestinal Ulcerogenic effect in rats at a dose of 10 mg/kg; type: functional; how it was run: as §1
[18] = Plasma level data at a dose of 20 mg/kg, po after 1 hr; type: ADME, organism-based; set-up: dose 20 mg/kg, route oral; settings: read-out: Plasma level; how it was run: as §2
[19] = Plasma level data at a dose of 36 mg/kg, iv after 4 hr; type: ADME, organism-based; set-up: dose 36 mg/kg, route intravenous; settings: read-out: Plasma level; how it was run: as §2
[20] = Plasma level data at a dose of 36 mg/kg, po after 1 hr; type: ADME, organism-based; set-up: dose 36 mg/kg, route oral; settings: read-out: Plasma level; how it was run: as §2
[21] = system: Rattus norvegicus; assay: Compound was tested in vivo for antiinflammatory activity against chronic adjuvant arthritic rat by therapeutic percentage inhibition 2 degree paw after peroral administration of 3.3 mg/kg of dose; type: functional; settings: route oral
[22] = Plasma level data at a dose of 36 mg/kg, iv after 2 hr; type: ADME, organism-based; set-up: dose 36 mg/kg, route intravenous; settings: read-out: Plasma level; how it was run: as §2
[23] = system: Rattus norvegicus; assay: Compound was tested in vivo for antiinflammatory activity against chronic adjuvant arthritic rat by therapeutic percentage inhibition 2 degree paw after peroral administration of 10 mg/kg of dose; type: functional; settings: route oral
[24] = system: Rattus norvegicus; assay: Compound was tested in vivo for antiinflammatory activity against chronic adjuvant arthritic rat by therapeutic percentage inhibition 1 degree paw after peroral administration of 10 mg/kg of dose; type: functional; settings: route oral
[25] = Plasma level data at a dose of 36 mg/kg, po after 4 hr; type: ADME, organism-based; set-up: dose 36 mg/kg, route oral; settings: read-out: Plasma level
How it was run: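 Male Lewis rats given a single po dose of the sodium salt suspended in 0.4% (w/v) methyl cellulose. Plasma drug levels measured by HPLC at set times up to 12 h; values are mean ± SD, n = 3.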

IC50 [9] [µM]	Structure (SMILES)	Inhibition [2] [%]	inhibition in vivo at 30 mg/kg [3] [%]	inhibition in vivo at 18 mg/kg [5] [%]	inhibition in vivo at 10 mg/kg [8] [%]	Lesion length [10] [mm rat-1]	Length [11] [mm rat-1]	Ulcer incidence [12] [number/group]	Lesion score [13] [mm rat-1]	Ulcer incidence [17] [number/group]	further results
4.2	CC(C)=CCc1c(O)n(Cc2ccc(F)cc2)c2nc3c(c(=O)n(C)c(=O)n3C)n2c1=O	53.9	59	69	67						Lesion length [1]: 0.2 mm rat-1; Length [4]: 3 mm rat-1; inhibition in vivo at 18 mg/kg [6]: 39%; Ulcer incidence [7]: 0 number/group
2	CC(C)=CCc1c(O)n(Cc2ccccc2)c2nc3c(c(=O)n(C)c(=O)n3C)n2c1=O		63		70	0	9.6	1	0	0	inhibition in vivo at 3 mg/kg [14]: 51%; concentration at 0.25 h [15]: 95.1 µg/mL; concentration at 0.25 h [16]: 2400 ng/mL; concentration at 1 h [18]: 17300 ng/mL
	CCCc1c(O)n(Cc2ccc(F)cc2)c2nc3c(c(=O)n(C)c(=O)n3C)n2c1=O	38.2		49		0	0	0	0	0	concentration at 4 h [19]: 72.4 µg/mL; concentration at 1 h [20]: 23100 ng/mL; inhibition in vivo at 3.3 mg/kg [21]: 30%; concentration at 2 h [22]: 128 µg/mL; inhibition in vivo at 10 mg/kg [23]: 38%; inhibition in vivo at 10 mg/kg [24]: 27%; concentration at 4 h [25]: 41800 ng/mL

Source: ChEMBL document CHEMBL1123282, “Antiinflammatory activity of substituted 6-hydroxypyrimido[2,1-f]purine-2,4,8(1H,3H,9H)-triones. Atypical nonsteroidal antiinflammatory agents” (J Med Chem, 1986)
